High-throughput results deposited in PubChem BioAssay by NMMLSC.
An excerpt weighted towards active compounds, which were near 2.3% of everything screened.
ABCG2 inh – ABCG2 efflux pump inhibitors, primary screen, multiplex with ABCB1, IgMXP3 cells, flow cytometry. JC-1 efflux. inhibition, % at 6.6 µM. Broad substrate specificity ATP-binding cassette transporter ABCG2 (Homo sapiens), Q9UNQ0. hit rate 0.1% among 190,000;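 active = inhibition above 80%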;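 also: 0% = DMSO and 100% = nicardipine control wells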
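Read-out basis: Efflux inhibition in percent versus controls | Test system: ABCG2 IgMXP3 and barcoded ABCB1 CCRF-Adr cell mix | Quantity: 3 million cells/mL in well | Schedule: 10 min at 25 °C | Control set: Nicardipine as high control, DMSO as low control | Reagent: JC-1 as fluorescent efflux pump substrate | Signal: Flow cytometry of retained JC-1 fluorescence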
MEKK2 WT-MEK5 – modulators of MEK5 binding to wildtype MEKK2, primary screen, biochemical, multiplex bead flow cytometry, Alexa488-MEK5 | Mitogen-activated protein kinase kinase kinase 2 (Homo sapiens), Q9Y2U5 | Alexa488-MEK5 binding to MEKK2 WT; actives lie on both sides | binding response (% of control), % at 10 µM | hit rate 1.1% among 290,000 | AID 1531, 2009; in the data active = binding response below about 67% or above about 130%
ABCB1 inh – ABCB1 efflux pump inhibitors, primary screen, cell-based, multiplex, flow cytometry, ABCG2 counter-screen; ATP-dependent translocase ABCB1 (Homo sapiens), P08183; inhibition, % at 6.6 µM; AID 1326, 2008; CCRF-Adr cells, JC-1 efflux; hit rate 0.067% among 190,000; in the data active = inhibition above about 40%;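 also: 0% = vehicle and 100% = reference inhibitor; higher value means more JC-1 retained so stronger ABCB1 efflux block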
MEKK2mut PB1 HTS – MEK5 binding signal on mutant MEKK2 PB1, primary screen, biochemical, multiplex bead flow cytometry, Alexa488-MEK5; AID 1530, 2009; percent response, % at 10 µM; Alexa488-MEK5 binding to MEKK2 mutant; hit rate 0.35% among 290,000; in the data active = percent response above about 24%, passing the limit was not always enough
MEKK3 PB1 HTS – modulators of MEKK3-MEK5 PB1 binding, primary screen, biochemical, wildtype MEKK3, multiplex bead flow cytometry, Alexa488-MEK5; Mitogen-activated protein kinase kinase kinase 3 (Homo sapiens), Q99759; bead-based flow cytometry, Alexa488-MEK5 binding to MEKK3; actives lie on both sides; 0 = blocked by unlabeled MEK5, 100 = vehicle; binding response (% of control), % at 10 µM; hit rate 1.4% among 290,000;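 active = binding response more than 3 SD above or below the average of its plate-row segment, actives on both sides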;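 also: Alexa488 bead fluorescence after subtracting the streptavidin-only scavenger bead signal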
MEKK2wt confirm – modulators of MEK5 binding to wildtype MEKK2, confirmation, biochemical, single concentration, multiplex bead flow cytometry. Alexa488-MEK5 binding to MEKK2 WT; actives lie on both sides. hit rate 2.4% among 5,900. AID 1892, 2009. shares compounds with MEKK3 PB1 HTS. binding response (% of control), % at 10 µM; in the data active = binding response below about 16% or above about 210%; inactive = in between
MEKK2mut-MEK5 – mutant MEKK2 PB1-MEK5 binding signal retest – biochemical, single concentration, multiplex bead flow cytometry, confirmation | shares compounds with MEKK3 PB1 HTS | Alexa488-MEK5 binding to MEKK2 mutant | percent response, % at 10 µM | hit rate 2% among 5,900 | AID 1893, 2009; in the data active = percent response mostly above about 71%, no sharp cut-off; inactive = mostly below about 38%;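 also: higher means compound restores mutant binding toward wildtype level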
MEKK3 confirm – MEKK3 wild-type PB1 binding to MEK5, inhibitors, confirmation, biochemical, bead multiplex flow cytometry, single concentration, wildtype. shares compounds with MEKK3 PB1 HTS. Alexa488-MEK5 binding to MEKK3; active compounds read low. binding response (% of control), % at 10 µM. hit rate 1.8% among 5,900;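 active = binding response below 72% of control, or above a set upper limit, though filed actives all read lower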;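 also: 100% = DMSO only wells and 0% = binding blocked by excess unlabeled MEK5; lower values mean stronger disruption of MEK5 binding to MEKK3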
* marks the source's active call; other numbers are inactive results; · = no result given; [ ] = remark or other dose.

SMILES	ABCG2 inh	MEKK2 WT-MEK5	ABCB1 inh	MEKK2mut PB1 HTS	MEKK3 PB1 HTS	MEKK2wt confirm	MEKK2mut-MEK5	MEKK3 confirm
COc1ccc(-n2c(=S)[nH]c3cc(C(=O)Nc4ccccc4OC)ccc3c2=O)cc1	5	103	0	-1	132*	98	-1	97
CCc1ccc(NC(=O)C2C3CCC(O3)C2C(=O)O)cc1 (configuration not stated)	·	107	·	0	105	·	·	·
O=C(c1cc(F)c(F)cc1Cl)N1CCCc2ccccc21	·	107	·	1	103	·	·	·
O=C(/C=C/c1ccc([N+](=O)[O-])cc1)NCCSc1ccccc1	8	120	0	14	114	·	·	·
O=C(c1cc([N+](=O)[O-])ccc1N1CCOCC1)N1CCN(c2ccccc2)CC1	·	108	·	7	104	·	·	·
O=C(Nc1ccc(N2CCCCC2)cc1)c1cncc(Br)c1	1	38*[inhibitor]	0	1	99	97	-4	99
O=C(C[n+]1cccc2ccccc21)c1ccc(NC(=O)c2ccccc2)cc1	5	·	1	·	37*[inhibitor]	108	-5	98
C=CCNC(=O)[C@H]1N2C(=O)c3ccccc3C2SC1(C)C (some centres not stated)	·	101	·	2	104	·	·	·
O=C(CN1C(=O)CCSc2ccc(S(=O)(=O)N3CCOCC3)cc21)Nc1cccc(F)c1	·	103	·	4	104	·	·	·
COc1ccc(/C=C(\NC(=O)c2ccccc2)C(=O)NCc2cccnc2)cc1	·	97	·	0	101	·	·	·
Cc1cc(/C=C(\C#N)C(=O)Nc2ccc(F)cc2)c(C)n1-c1ccc(N2CCOCC2)c([N+](=O)[O-])c1	4	101	1	1	101	·	·	·
N#CC[C@H](c1ccccc1)N1CCN(Cc2ccccc2)CCC1=O	·	100	·	-2	102	·	·	·
CCOC(=O)C1=C(C)N(C)C(=O)NC1c1cccc2ccccc12 (configuration not stated)	·	102	·	1	104	·	·	·
Cc1ccc(C(=O)O/N=C(\N)c2ccc(Br)cc2)cc1C	13	1.0*[inhibitor]	-1	-15	2.0*[inhibitor]	102	6	102
O=S(=O)(c1ccc(F)c(F)c1)N1CCC2(CC1)OCCO2	·	109	·	8	102	·	·	·
CCn1c(SCC(=O)N/N=C/c2ccc(O)c(OC)c2)nc2ccccc21	0	112	0	1	163*	97	0	96
CCCCC(CC(O)COCCC)c1n[nH]c(=S)n1-c1ccccc1 (configuration not stated)	-1	106	0	-1	128*	106	5	101
O=C(Nc1ccc(SC(F)F)cc1)C12CCC(CC1)C2	6	104	6	0	134*	78	-13	87
CCCCC(CCC(=O)Nc1ccc(C(=O)OC)cc1)C(=O)O (configuration not stated)	2	122	0	12	123*	94	-5	93
C/C(=N/NS(=O)(=O)c1ccc(C)cc1C)c1c[nH]c2ccccc12	·	98	·	-1	101	·	·	·
COCc1ccc(CN2CCC(C(=O)Nc3cccc(-c4cccc(Cl)c4)c3)CC2)o1	·	177*	·	25*	108	180	39	111
S=c1[nH]nc(-c2cccnc2)n1-c1ccccc1	-1	101	0	2	80*[inhibitor]	98	-4	105
COC(=O)C1=C(C)N(CC2CC2)C(=NCc2cc(OC)c(OC)c(OC)c2)N[C@H]1c1ccccc1	·	99	·	0	100	·	·	·
COc1ccccc1C1CC(c2ccccc2)Nc2ncnn21 (configuration not stated)	1	91	0	-6	80*[inhibitor]	105	5	103
COc1ccccc1CNS(=O)(=O)c1ccc2c(c1)CC(=O)N2C	·	98	·	-4	96	·	·	·
SMILES	ABCG2 inh	MEKK2 WT-MEK5	ABCB1 inh	MEKK2mut PB1 HTS	MEKK3 PB1 HTS	MEKK2wt confirm	MEKK2mut-MEK5	MEKK3 confirm
Cc1oc(-c2ccccc2)nc1CS(=O)CC(=O)NC1CCCC1 (configuration not stated)	·	100	·	2	101	·	·	·
CN1CCN(CC/C=C2/c3ccccc3Sc3ccc(S(=O)(=O)N(C)C)cc32)CC1	0	143*	·	19	78	127	10	101
NCCSc1c(-c2ccc(Cl)cc2)[nH]c2ccccc12	·	171*	·	51*	106	171	29	106
COC(=O)C1=C(C)N(CC2CC2)C(=NCc2cccc(Cl)c2)N[C@H]1c1ccccc1	·	125	·	26*	103	132	14	107
O=C(CN1CCCN(S(=O)(=O)c2ccc(Br)cc2)CC1)Nc1ccc2c(c1)OCO2	3	0.0*[inhibitor]	1	-9	1.0*[inhibitor]	105	-2	97
COc1cc(Cl)cc2c1Sc1ccccc1/C2=C/CCN(C)C	1	167*	0	19	81	154	46	108
Oc1ccc(Cl)cc1CNCC1CCCO1 (configuration not stated)	5	98	1	-1	98	·	·	·
COc1ccc(CNC(=O)C2CC(c3cccc(OC)c3)=NO2)cc1 (configuration not stated)	1	89	0	-4	82*[inhibitor]	103	0	102
O=C(Cn1c(=O)n(CCC(=O)N2CCCCC2)c(=O)c2sccc21)NCc1ccccc1	·	102	·	6	101	·	·	·
Cc1ccc(-c2cc(C(=O)Nc3ccc(S(=O)(=O)N4CC(C)OC(C)C4)cc3)[nH]n2)c(O)c1 (configuration not stated)	·	101	·	13	110	·	·	·
COc1ccccc1Nc1ccc2nonc2c1[N+](=O)[O-]	·	112	·	10	108	·	·	·
O=C(OCCC1Oc2cccnc2NC1=O)c1ccc([N+](=O)[O-])cc1 (configuration not stated)	2	75	0	-9	74*[inhibitor]	100	-1	99
COC(=O)c1cc(S(=O)(=O)N2CCN(C(=O)c3ccco3)CC2)cn1C	·	100	·	-1	97	·	·	·
CN(C)C(=O)COC(=O)c1cccc(CN2C(=O)c3ccccc3C2=O)c1	3	84	2	-3	71*[inhibitor]	100	0	103
